The values that follow come from PMC9513682 (RSC Advances, 2022).

Each structure is given as a SMILES string.

One series addresses B-RAF(V600E) (Homo sapiens, UniProt P15056, V600E). As to the kind of experiment: B-RAF. In kind it is biochemical. Conditions: for IC50: B-RAF (V600E) IC50, n = 3; for selectivity for B-RAFV600E kinase over B-RAF wild-type kinase: ratio of kinase IC50 values.
Another series deals with B-RAF (wild-type) (Homo sapiens, UniProt P15056). In words: B-RAF. In kind it is biochemical.
For a further series, the system named is WM266.4 melanoma cells. In words: MTT cytotoxicity assay, B-RAFV600E-mutated melanoma cells. Conditions: for potency against WM266.4 melanoma cells relative to dabrafenib: WM266.4 cells. Format: cell-based. An outline of the steps: (§1)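 WM266.4 (B-RAFV600E) and Sk-mel-23 (B-RAF wild type) melanoma cells were grown in DMEM with FBS, penicillin and streptomycin at 37 °C under CO₂. […] MTT reagent was added and cells re-incubated; absorbance was read at 590 nm. IC50 was taken from concentration–inhibition curves (n = 3).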

For another series, the system named is Sk-mel-23 melanoma cells. As to the kind of experiment: MTT cytotoxicity assay, B-RAF wild type melanoma cells. Conditions: Homo sapiens, SK-MEL-23, 48 h, read-out: Sk-mel-23 IC50. Format: cell-based. In a few lines:
as §1
On the technique in general: Tetrazolium assays rely on reduction of a dye to a coloured formazan, in cell work by metabolically active cells.

Series [1] deals with phosphorylation of downstream ERK1/2 (pT202/Y204) in WM266.4 cells. In words: Cell-based B-RAFV600E kinase assay. Conditions: for pERK 1/2: WM266.4 cell line, mean ± standard error of two experiments. In a few lines:
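Phospho-ERK1/2 (pT202/Y204) and total ERK1/2 were measured by a single-step sandwich ELISA (affinity-tagged capture antibody, reporter-conjugated detector antibody). pERK was reported in ng/mL as duplicate determinations. % inhibition was calculated against untreated control cells, as mean ± S.E. of two experiments.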

Sequence of B-RAF (wild-type) (P15056 whole entry): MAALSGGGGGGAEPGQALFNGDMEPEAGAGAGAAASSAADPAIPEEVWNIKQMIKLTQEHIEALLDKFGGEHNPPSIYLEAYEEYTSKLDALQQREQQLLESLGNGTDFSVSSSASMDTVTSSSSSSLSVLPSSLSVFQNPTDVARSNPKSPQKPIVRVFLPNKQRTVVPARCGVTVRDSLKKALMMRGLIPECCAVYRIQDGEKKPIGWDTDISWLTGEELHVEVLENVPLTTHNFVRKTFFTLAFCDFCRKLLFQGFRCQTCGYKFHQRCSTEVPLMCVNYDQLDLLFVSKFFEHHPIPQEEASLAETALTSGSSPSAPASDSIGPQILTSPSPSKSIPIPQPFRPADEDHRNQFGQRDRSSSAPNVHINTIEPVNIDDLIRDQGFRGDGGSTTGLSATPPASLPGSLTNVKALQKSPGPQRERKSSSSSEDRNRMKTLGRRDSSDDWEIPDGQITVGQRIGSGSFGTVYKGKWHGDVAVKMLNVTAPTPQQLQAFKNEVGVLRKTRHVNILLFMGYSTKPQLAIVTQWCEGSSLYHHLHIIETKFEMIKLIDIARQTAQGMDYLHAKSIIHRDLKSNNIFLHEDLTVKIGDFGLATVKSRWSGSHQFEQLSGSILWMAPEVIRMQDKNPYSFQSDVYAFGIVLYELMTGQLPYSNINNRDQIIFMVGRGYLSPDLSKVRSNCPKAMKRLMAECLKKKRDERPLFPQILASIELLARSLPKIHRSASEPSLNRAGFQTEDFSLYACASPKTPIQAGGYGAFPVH
Sequence of B-RAF(V600E) (P15056 whole entry V600E): as the sequence (P15056 whole entry) above, with V600E counted along it

The IC50 is the concentration needed to halve the response being measured. On B-RAF(V600E), `Cc1ccc(C(CS(=O)(=O)c2ccccc2)=NNC(N)=S)cc1` [Compound 3, 2-Benzenesulfonyl-1-p-tolyl-ethanone thiosemicarbazone] returned an IC50 of 115 ± 6 nM.
On B-RAF(V600E), `Cc1ccc(C(CS(=O)(=O)c2ccccc2)=NNc2nc(C)c(N=Nc3ccccc3)s2)cc1` [Compound 7a, N-(2-Benzenesulfonyl-1-p-tolyl-ethylidene)-N′-(4-methyl-5-phenylazo-thiazol-2-yl)-hydrazine] yielded an IC50 of 199 ± 10 nM.
With `Cc1ccc(C(CS(=O)(=O)c2ccccc2)=NNc2nc(C)c(N=Nc3cccc(C)c3)s2)cc1` [Compound 7b, N-(2-Benzenesulfonyl-1-p-tolyl-ethylidene)-N′-(4-methyl-5-m-tolylazo-thiazol-2-yl)-hydrazine], the results for the IC50 against B-RAF(V600E), against B-RAF (wild-type) and in the series with Sk-mel-23 melanoma cells were 36.3 ± 1.9 nM, 124 ± 6.6 nM and 7870 ± 400 nM, respectively. Further, at B-RAF(V600E), the “selectivity for B-RAFV600E kinase over B-RAF wild-type kinase” value (“selectivity for B-RAFV600E kinase” below) is “approximately four”. Moreover, in the series with WM266.4 melanoma cells, the “potency against WM266.4 melanoma cells relative to dabrafenib” value is given as “three to five”. The “pERK 1/2” value in series [1] was 1.339 ± 0.035 ng mL^−1.
Consider `Cc1ccc(N=Nc2sc(NN=C(CS(=O)(=O)c3ccccc3)c3ccc(C)cc3)nc2C)cc1` [Compound 7c, N-(2-Benzenesulfonyl-1-p-tolyl-ethylidene)-N′-(4-methyl-5-p-tolylazo-thiazol-2-yl)-hydrazine], for which half-maximal inhibition against B-RAF(V600E) (IC50) required 108 ± 5.6 nM.
For `Cc1ccc(C(CS(=O)(=O)c2ccccc2)=NNC2=NC(=O)C(=NNc3ccccc3)S2)cc1` [Compound 11a, 2-[N′-(2-Benzenesulfonyl-1-p-tolyl-ethylidene)-hydrazino]-5-(phenyl-hydrazono)-thiazol-4-one], the IC50 at B-RAF(V600E) worked out at 84.9 ± 4.4 nM; on B-RAF (wild-type) it was 361 ± 19.4 nM; in the series with Sk-mel-23 melanoma cells, 430 ± 20 nM. For the same molecule, the “selectivity for B-RAFV600E kinase” value at B-RAF(V600E) is recorded as “approximately four”. Also, the “potency against WM266.4 melanoma cells relative to dabrafenib” value in the series with WM266.4 melanoma cells is given as “three to five”.
At B-RAF(V600E), `Cc1ccc(C(CS(=O)(=O)c2ccccc2)=NNC2=NC(=O)C(=NNc3ccc(Cl)cc3)S2)cc1` [Compound 11b, 2-[N′-(2-Benzenesulfonyl-1-p-tolyl-ethylidene)-hydrazino]-5-[(4-chloro-phenyl)-hydrazono]-thiazol-4-one] came in with an IC50 of 185 ± 9.6 nM.
Take `Cc1ccc(C(CS(=O)(=O)c2ccccc2)=NNC2=NC(=O)C(=NNc3ccc([N+](=O)[O-])cc3)S2)cc1` [Compound 11c, 2-[N′-(2-Benzenesulfonyl-1-p-tolyl-ethylidene)-hydrazino]-5-[(4-nitro-phenyl)-hydrazono]-thiazol-4-one]: the figures for the IC50 against B-RAF(V600E), against B-RAF (wild-type) and with Sk-mel-23 melanoma cells were 95.4 ± 5 nM, 229 ± 12.3 nM and 22300 ± 1140 nM, respectively. Further, the “potency against WM266.4 melanoma cells relative to dabrafenib” value in the series on WM266.4 melanoma cells is on record as 11 fold.
Turning to `Cc1ccc(C(CS(=O)(=O)c2ccccc2)=NN=C2N=C(c3ccc(Br)cc3)CS2)cc1` [Compound 13a, N-(2-Benzenesulfonyl-1-p-tolyl-ethylidene)-N′-[4-(4-bromo-phenyl)-5H-thiazol-2-ylidene]-hydrazine], the concentration for half-maximal inhibition (IC50) on B-RAF(V600E) is 23.1 ± 1.2 nM; at B-RAF (wild-type), 97.9 ± 5.2 nM; in the series on Sk-mel-23 melanoma cells, 50200 ± 2560 nM. The “selectivity for B-RAFV600E kinase” value at B-RAF(V600E) is recorded as “approximately four”. The “potency against WM266.4 melanoma cells relative to dabrafenib” value in the series with WM266.4 melanoma cells is given as “three to five”.
In turn, `Cc1ccc(C(CS(=O)(=O)c2ccccc2)=NN=C2N=C(c3ccc(C)cc3)CS2)cc1` [Compound 13b, N-(2-Benzenesulfonyl-1-p-tolyl-ethylidene)-N′-(4-p-tolyl-5H-thiazol-2-ylidene)-hydrazine] came in with an IC50 on B-RAF(V600E) of 206 ± 11 nM.
In the case of `Cc1ccc(C(CS(=O)(=O)c2ccccc2)=NNc2nc(-c3ccc(OCCCCOc4ccc(-c5csc(NN=C(CS(=O)(=O)c6ccccc6)c6ccc(C)cc6)n5)cc4)cc3)cs2)cc1` [Compound 15, 1,1′-[1,4-Butanediylbis(oxy)]bis[4-(2-{[2-(benzenesulfonyl)-1-(p-tolyl)ethylidene]-hydrazino}thiazol-4-yl)benzene]], the IC50 against B-RAF(V600E) worked out at 51.9 ± 2.7 nM; at B-RAF (wild-type), 251 ± 13.5 nM; in the series with Sk-mel-23 melanoma cells, 17600 ± 890 nM. In addition, the “selectivity for B-RAFV600E kinase” value at B-RAF(V600E) is 5 fold. In addition, the “cytotoxic potency toward WM266.4 rather than Sk-mel-23 melanoma cells” value with WM266.4 melanoma cells (WM266.4 (B-RAFV600E-mutated) versus Sk-mel-23 (B-RAF wild type)) is “equal potency”.
On to `NC(=S)NN=C(CS(=O)(=O)c1ccccc1)c1ccc(F)cc1` [Compound 17, 2-Benzenesulfonyl-1-(4-fluorophenyl)-ethanone thiosemicarbazone], for which the IC50 at B-RAF(V600E) was 68.2 ± 3.5 nM; on B-RAF (wild-type) it was 153 ± 8.2 nM; in the series on Sk-mel-23 melanoma cells, 12400 ± 630 nM. Also, the “activity toward B-rafV600E as share of the activity of dabrafenib” value on B-RAF(V600E) (relative to dabrafenib) is reported as 70%. In addition, the “potency against WM266.4 melanoma cells relative to dabrafenib” value with WM266.4 melanoma cells was 11 fold.
On to `COc1ccc(-c2csc(NN=C(CS(=O)(=O)c3ccccc3)c3ccc(F)cc3)n2)cc1` [Compound 19, N-[2-Benzenesulfonyl-1-(4-fluorophenyl)-ethylidene]-N′-[4-(4-methoxyphenyl)thiazol-2-yl]-hydrazine], for which, on B-RAF(V600E), the midpoint of inhibition, the IC50, lay at 116 ± 8 nM.
Take `CC(C)(C)c1nc(-c2cccc(NS(=O)(=O)c3c(F)cccc3F)c2F)c(-c2ccnc(N)n2)s1` [Dabrafenib, dabrafenib]: the IC50 in the series on Sk-mel-23 melanoma cells is 9030 ± 460 nM. The “pERK 1/2” value in series [1] is 0.769 ± 0.018 ng mL^−1. Besides, the “% inhibition of pERK 1/2” value in series [1] (WM266.4 cells, compared with the control cancer cells) was found to be 71.9%.
